Assay outcomes deposited in PubChem by several laboratories.
Only some compounds are listed: those with a hit (about 3% of all), similar ones and a draw of the others.
Ins promoter up = MIN6 insulin promoter up-regulation | MIN6 insulin promoter-GFP reporter, high-content imaging; stronger effect = higher value | 190,000 compounds, 0.3% hits | z-score at 5 µM | AID 1625;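 active = z-score above 3 at 5 µM with at least 500 cells counted in the well; inconclusive = wells under 500 cells, flagged as cytotoxic or low count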
Insulin prom inh = TRM-6 insulin promoter activity inhibition. TRM-6 cells (human fetal islet line), insulin promoter-eGFP reporter, imaging; reporter expression induced with tamoxifen. inhibition, % at 2 µM. 130,000 compounds, 0.9% hits;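 active = inhibition above the mean plus 3 SD, with well images judged a real hit on visual review, cut at about 60% in these data, passing the limit was not always enough; inconclusive = inhibition over the cutoff but images rejected on review; inactive = inhibition not above the cutoff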
Yeast lifespan up = yeast lifespan extension | AID 775 | S. cerevisiae growth with nicotinamide, OD615; deaD strain in restrictive glucose medium | inhibition of the nicotinamide effect, % at 10 µM | 130,000 compounds, 0.68% hits;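 active = inhibition above a set limit, placed 3 SD over the median of all compounds, cut at about 26% in these data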;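 also: 0% = nicotinamide-treated wells and 100% = cells grown without nicotinamide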
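System: DeaD-strain S. cerevisiae / Buffer or medium: CSMM-D, restrictive glucose (dextrose) synthetic minimal medium / Probe or stimulus: nicotinamide, 1.5 mM, co-present with compound / Compound: one concentration, 10 µM, DMSO 0.25% / Incubation: 48 h compound exposure at 30 °C, humidified / Technique: optical density (absorbance) at 615 nm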
RAM network inh = inhibitors of the yeast RAM network | S. cerevisiae dse1pr::URA3 reporter, 5-FOA growth OD615, 2 d; analog-sensitive cbk1-as2 kinase mutant strain | inhibition, % at 50 µM | 190,000 compounds, 1.8% hits | AID 868;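 active = inhibition above a set limit, 3 SD over mean compound inhibition, cut at about 8.4% in these data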;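 also: 0% = DMSO-only wells with no growth and 100% = 10 µM 1-NA-PP1 full growth; inhibition rescues growth on 5-FOA so higher OD means more RAM inhibition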
Yeast growth inh = yeast BB579 growth reduction in restrictive medium. S. cerevisiae BB579 growth, OD615, 48 h. inhibition, % at 10 µM. 140,000 compounds, 0.51% hits;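 active = inhibition above a set limit, 3 SD over the mean compound inhibition, cut at about 44% in these data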
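controls = amphotericin B 10 µg/mL, positive | assay system = DeaD yeast strain BB579 | schedule = 48 h compound exposure at 30 °C after 4 h preincubation | detection = OD615 turbidity measurement | medium = restrictive CSMM-D medium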
RAM efflux-def = RAM network inhibition, efflux-deficient strain. shares compounds with RAM network inh. S. cerevisiae efflux-deficient reporter strain, 5-FOA growth OD615, 2 days. max inhibition, %. 1,200 tested, under 10 active. AID 1305; call rule not given here;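 also: plate controls were vehicle for no effect and reference inhibitor for full effect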
* = called active by the depositor; i = inactive; ? = inconclusive; / = no result given.

SMILES	Ins promoter up	Insulin prom inh	Yeast lifespan up	RAM network inh	Yeast growth inh	RAM efflux-def
C#CCSc1nc(=O)c2cccnc2n1-c1ccc(C)cc1	-0.55	/	/	/	/	/
C=CCSC1=N/C(=C/c2ccsc2)C(=O)N1c1ccccc1	-0.07	37.5	-0.1	13.5*	-51.3	1.6
COc1cc(C(=O)NCC(=O)N/N=C(/C)c2cccs2)cc(OC)c1OC	0.18	37.8	-3.0	-1.3	0.4	/
CCOC(=O)c1c(C)[nH]c(N=Nc2cccc(C)c2)c1C	0.92	40.0	-12.3	11.8*	-56.4	2.6
COc1cc(C2C(C#N)=C(N)Oc3c2c(-c2ccccc2)nn3-c2ccccc2)cc(OC)c1OC (stereo not given)	-0.2	/	-1.7	2.5	-52.2	/
COCC(C)n1c(SCc2ccc(OC)c(F)c2)nc2ccccc2c1=O (stereo not given)	0.16	-90.9	/	14.2*	/	1.7
CCC(C)NC(=O)C(NS(=O)(=O)c1cccc2nsnc12)c1ccccc1 (stereo not given)	-0.01	18.8	-13.7	-0.4	-17.6	/
COC(=O)c1ccc(OC)c(CSc2nnc(COc3ccccc3)o2)c1	-0.21	/	-8.5	5.2	-13.9	/
O=C(/C=C/Nc1ccc(S(=O)(=O)Nc2ncccn2)cc1)c1ccc2ccccc2c1	-0.94	/	/	/	/	/
COc1cccc(C2=NN(C(=O)CCCC(=O)O)C(c3cccs3)C2)c1 (stereo not given)	0.4	/	/	/	/	/
COc1ccc(-c2csc(NCc3ccco3)n2)cc1C	0.43	/	-17.2	13.1*	-46.4	5.1
O=C(NCc1cccnc1)c1ccc(NC(=O)c2ccco2)cc1	1.47	79.0*	-0.4	0.0	-57.2	/
O=[N+]([O-])c1ccc(C2CCCC/C2=N/OCc2ccc(F)cc2)c([N+](=O)[O-])c1 (stereo not given)	/	40.0	-2.7	12.8*	-43.2	1.5
Cc1ccc(/C=C2/NC(=O)N(c3ccccc3)C2=O)o1	0.13	-22.6	-13.9	0.4	-19.0	/
COCCC1CCCCN1C(=O)c1cccc(OC2CCN(C3CCCC3)CC2)c1 (stereo not given)	-0.09	/	/	1.1	/	/
COc1ccc(-c2ccc(-c3nc4c(c(=O)[nH]c(=O)n4Cc4ccccc4)n3C)o2)c([N+](=O)[O-])c1	-0.97	-7.4	3.9	2.5	-52.0	/
Cc1ccc(-c2nc3cccnc3s2)cc1NS(=O)(=O)c1ccc2c(c1)OCCO2	1.63	/	-9.9	13.1*	-9.5	2.1
COCCCNC(=S)N(Cc1cccnc1)Cc1ccc(OC)c(OC)c1	-0.24	27.0	4.5	1.0	1.2	/
CCC(C)[C@@H](CN(N=O)[C@@H](Cc1ccccc1)CN(C)N=O)N(CCc1ccccc1)N=O (stereo not given in full)	-1.56	/	/	30.5*	/	3.5
C=CCc1cccc(/C=N/NC(=O)C(C)Nc2ccc(C)cc2)c1O (stereo not given)	?	16.7	0.9	16.1*	7.3	1.3
Cc1nc(-c2ccccc2)sc1C(=O)NN	-0.13	/	/	-0.2	/	/
CCOc1ccc(-n2ccnc2SCC(=O)Nc2cc(C)on2)cc1	-0.92	/	/	-0.1	/	/
Cc1cccc(CSCCNC(=O)c2ccc(N(C)S(=O)(=O)c3ccccc3)cc2)c1	0	-37.5	3.5	17.6*	-46.9	4.9
Cc1ccc(CNC(=O)COC(=O)CCC(=O)c2cccs2)cc1	2.12	-22.2	/	0.6	/	/
CC(NCc1ccc(F)cc1)C(=O)Nc1cc(S(=O)(=O)N2CCCCC2)ccc1Cl (stereo not given)	-1.02	/	/	0.4	/	/
SMILES	Ins promoter up	Insulin prom inh	Yeast lifespan up	RAM network inh	Yeast growth inh	RAM efflux-def
COCCOC(=O)c1c(C)oc2ccc(OC(=O)c3c(OC)cccc3OC)cc12	-0.71	/	-6.6	12.4*	-34.3	1.2
CCCS(=O)(=O)c1c(S(=O)(=O)CCC)c2c(N)cccn2c1C(=O)c1ccc(Br)cc1	-0.4	-190.5	/	12.7*	-49.1	1.3
CCCOc1ccc(/C=C2\SC(=S)N(CC3CCCO3)C2=O)cc1 (stereo not given)	-0.15	15.8	4.5	16.6*	-16.1	6.8
CCCCCCOC(=O)C(C#N)c1nc2ccccc2nc1N1CCCCC1 (stereo not given)	0.69	-13.5	23.3	24.2*	-42.8	9.3
O=C(Cn1cnc([N+](=O)[O-])n1)NC1CC1	-0.14	-26.7	/	1.9	/	/
O=C(CCC(=O)OCCCC(F)(F)C(F)(F)F)Nc1ccc(Cl)cc1Cl	0.75	-3.6	-3.0	29.2*	-58.1	2.9
CN1N=C2c3ccccc3CCCC2C1c1ccc(F)cc1 (stereo not given)	0.08	/	/	/	/	/
Cc1cc(Br)ccc1OCCCCN1CCCCC1	-1	/	/	1.0	/	/
O=C(NCCc1ccccc1)c1oc2ccccc2c1COc1ccccc1	0.14	-80.0	2.7	18.7*	-34.3	3.7
O=C(Nc1ccccc1Cc1ccccc1)c1oc2ccccc2c1COc1ccccc1	-0.56	25.0	9.2	11.8*	-64.6	3.8
CSc1nnc2c3ccccc3c3ccccc3c2n1	/	2.7	-8.1	12.9*	-59.4	2.8
O=C(CCc1nnc(-c2ccccc2)o1)c1ccc(Cl)cc1	-0.6	/	/	/	/	/
CC(C)C[C@H](NC(=O)c1nc[nH]c1C(=O)NCc1ccccc1)C(=O)OCc1ccccc1	-0.17	/	/	14.4*	/	7.6
CCCC(c1nnnn1Cc1ccco1)N1CCN(c2cc(Cl)ccc2C)CC1 (stereo not given)	/	/	-0.4	21.4*	-65.3	1.7
COc1ccc(OCCCn2c(=O)oc3ccccc32)cc1	/	0.0	/	-1.3	-31.1	/
Cc1cc(C(=O)COc2ccc(Cl)cc2Br)c(C)n1C	-0.64	26.7	/	11.7*	/	2.6
C=CCON1C(=O)C(=O)N(OCC=C)[C@H]2CCCC[C@H]21	0.15	/	/	/	/	/
COC(=O)C1CCN(C2CC(=O)N(c3cc(C)cc(C)c3)C2=O)CC1 (stereo not given)	0.57	52.4	/	1.6	/	/
O=C(OCC#CCSc1nnc(-c2cccc3ccccc23)o1)c1cccs1	0.2	23.5	-8.6	14.5*	-45.0	2.1
Clc1ccccc1CN(Cc1ccccc1)C(c1cccs1)c1nnnn1C1CCCC1 (stereo not given)	-6.23	/	-18.0	5.6	-13.5	/
Cn1c(=O)c(NCCO)c2c3c(cccc31)C(=O)c1ccccc1-2	/	-68.4	0.6	0.0	-38.9	/
O=C(c1ccc(Cl)cc1)c1cnc(-c2ccccc2)s1	/	17.1	-14.1	2.2	-22.2	/
CC(C)CN1C2CCCC1CC(NC(=S)NCc1ccco1)C2 (stereo not given)	0.47	/	/	0.5	/	/
COCCCNC(=S)N1CCCN(c2nc3c(C)c(C)ccc3cc2C#N)CC1	-0.94	0.0	/	16.2*	/	2.2
O=C(Cc1ccc(Cl)cc1)Nc1cccc(S(=O)(=O)Nc2ccccc2F)c1	-0.8	16.2	0.5	7.9	-24.6	/
O=C(/C=C/c1ccc2c(c1)OCO2)NCCSCc1c(Cl)cccc1Cl	0.64	-7.4	-8.8	15.1*	-17.1	2.5
CON/C=C(\C=Nc1ccc(C(F)(F)F)cc1)c1ncc(C(F)(F)F)cc1Cl	/	-33.3	11.8	13.3*	-37.1	1.9
O=C1CC(c2ccc(F)cc2)CC2=C1C(c1ccc([N+](=O)[O-])o1)Nc1ccccc1N2 (stereo not given)	-0.85	/	/	/	/	/
